ADAM10 inh – inhibits human ADAM10 | recombinant ADAM10, EDANS/DABCYL FRET peptide cleavage, 3 h | AID 720582 | 0.62% of 370,000 active | inhibition, % at 7 µM;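 active means inhibition above a per-campaign cutoff equal to the mean of compounds falling between control-based bounds plus 3 SD, cut at about 20% in these data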
PLCb3 inh – blocks human PLC-beta3 enzyme activity. Q01970. Purified PLC-beta3, fluorogenic substrate, fluorescence. inhibition, % at 12.2 µM. 0.18% of 370,000 active. AID 720704
PLCg1 inh – blocks human PLC-gamma1 enzyme activity. P19174. purified PLC-gamma1, fluorogenic substrate, fluorescence. inhibition, % at 12.2 µM. 0.84% of 370,000 active. AID 720700; in the data active means inhibition above about 9.5%
Target sequence (P19174 whole entry, looked up): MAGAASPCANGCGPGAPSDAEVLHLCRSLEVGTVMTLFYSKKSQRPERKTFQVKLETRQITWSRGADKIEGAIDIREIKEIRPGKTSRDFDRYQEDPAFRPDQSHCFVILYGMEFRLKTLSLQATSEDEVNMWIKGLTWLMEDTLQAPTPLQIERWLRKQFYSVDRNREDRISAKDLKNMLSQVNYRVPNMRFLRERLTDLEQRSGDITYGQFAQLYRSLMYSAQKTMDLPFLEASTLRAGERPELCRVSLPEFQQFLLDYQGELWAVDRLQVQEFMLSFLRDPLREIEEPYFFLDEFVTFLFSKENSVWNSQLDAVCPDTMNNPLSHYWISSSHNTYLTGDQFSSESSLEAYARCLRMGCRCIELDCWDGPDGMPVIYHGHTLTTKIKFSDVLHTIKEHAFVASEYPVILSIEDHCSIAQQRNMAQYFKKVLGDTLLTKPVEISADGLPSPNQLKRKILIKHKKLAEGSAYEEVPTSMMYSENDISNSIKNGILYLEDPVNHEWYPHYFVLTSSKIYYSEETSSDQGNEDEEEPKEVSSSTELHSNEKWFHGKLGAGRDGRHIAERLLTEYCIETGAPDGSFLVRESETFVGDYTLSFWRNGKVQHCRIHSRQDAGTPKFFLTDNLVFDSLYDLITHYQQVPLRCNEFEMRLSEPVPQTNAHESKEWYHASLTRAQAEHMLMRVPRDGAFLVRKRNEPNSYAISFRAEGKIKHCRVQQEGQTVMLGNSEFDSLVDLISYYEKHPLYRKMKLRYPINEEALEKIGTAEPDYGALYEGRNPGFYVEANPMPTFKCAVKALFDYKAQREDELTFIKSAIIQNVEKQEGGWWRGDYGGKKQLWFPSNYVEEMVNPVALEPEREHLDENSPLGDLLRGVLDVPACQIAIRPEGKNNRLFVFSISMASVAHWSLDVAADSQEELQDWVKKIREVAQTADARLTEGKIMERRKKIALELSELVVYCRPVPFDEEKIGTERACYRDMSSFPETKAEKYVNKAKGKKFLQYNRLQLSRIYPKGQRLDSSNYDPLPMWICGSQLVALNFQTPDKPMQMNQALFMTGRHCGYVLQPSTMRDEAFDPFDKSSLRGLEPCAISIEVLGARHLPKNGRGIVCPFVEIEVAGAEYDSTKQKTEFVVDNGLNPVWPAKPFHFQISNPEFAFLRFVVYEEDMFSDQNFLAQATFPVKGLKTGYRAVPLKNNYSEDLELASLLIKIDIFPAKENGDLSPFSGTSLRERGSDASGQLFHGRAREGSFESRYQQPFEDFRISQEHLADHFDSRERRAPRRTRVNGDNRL
ADAM17 inh – ADAM17 inhibition, QFRET primary screen; P78536; recombinant ADAM17, EDANS/DABCYL FRET peptide cleavage; inhibition, % at 6.95 µM; 0.83% of 370,000 active; AID 720648;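 active means inhibition above the mean of compounds lying between control limits plus 3 SD, set per campaign, cut at about 8.5% in these data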
TbMetRS inhib – blocks T. brucei methionyl-tRNA synthetase activity; purified T. brucei MetRS, ATP depletion, Kinase-Glo luminescence; inhibition, % at 11.9 µM; 0.4% of 360,000 active;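 active means inhibition above a per-plate cutoff of the control wells' mean inhibition plus 3 SD, cut at about 5.5% in these data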
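Dosing: 11.9 µM single point; system: parasite MetRS enzyme; technique: luminescence of leftover ATP; times: 15 min enzyme-compound preincubation, 2 h reaction, 10 min detection, 25 °C; replicates: each compound tested once; read-out basis: percent inhibition relative to median high and low control wells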
PLCg1 ctr – counter-screen for PLC-beta3 inhibitors: inhibitors of human PLC-gamma1 | shares compounds with PLCg1 inh | purified PLC-gamma1, fluorogenic substrate, fluorescence | inhibition, % at 12.3 µM | 3.1% of 3,300 active; in the data active means inhibition above about 9.5%
PLCb3 confirm – human PLC-beta3 inhibition, confirmation; 1% of 3,300 active; shares compounds with PLCg1 inh; purified PLC-beta3, fluorogenic substrate fluorescence; inhibition, % at 12.3 µM
A number is an active result; n = inactive; x = no result given. This is a sample that favours compounds with a hit; in the whole collection about 2.3% have one here. Unless noted, no stated cut-off is given here; in the data, active means inhibition above about 11%; inactive means the rest.

SMILES | ADAM10 inh | PLCb3 inh | PLCg1 inh | ADAM17 inh | TbMetRS inhib | PLCg1 ctr | PLCb3 confirm
CC(=O)c1ccccc1OC(=O)CCN1C(=O)C2C3C=CC(C4CC34)C2C1=O (stereo unspecified) | n | n | 10 | n | n | n | n
Fc1ccc(-[n+]2nc(Nc3ccccc3)sc2-c2c(Cl)cccc2Cl)cc1 | n | 15 | 11 | n | n | n | n
COc1ccc(CCNC(=O)Nc2nc(C(N)Cc3ccccc3)cs2)cc1OC (stereo unspecified) | n | n | 9.6 | n | n | n | n
O=C(Cn1nc(-c2ccccc2)c2ccccc2c1=O)Nc1ccc(O)cc1 | n | n | n | n | n | x | x
CN(C)CCNC(=O)c1ccc2nc([C@@H]3O[C@H](CO)[C@H](O)[C@H](O)[C@H]3O)[nH]c2c1 | n | n | n | n | n | x | x
O=C(Nc1cccc(F)c1)c1ccc(S(=O)(=O)N2CCOCC2)cc1 | n | n | 10.2 | n | n | n | n
Cc1cc2nc(CCN(Cc3cccnc3)C(=S)Nc3ccc(F)cc3)[nH]c2cc1C | n | n | 12.1 | n | n | n | n
CCOC(=O)N1CCN(C(=O)C[C@@H]2C[C@@]3(C(=O)OCC)CCCC=C3N(Cc3ccccc3)C2=O)CC1 | n | n | n | n | n | x | x
Cc1n[nH]c(C)c1S(=O)(=O)NCCc1cccc(F)c1 | n | n | n | n | x | x | x
COc1cc(/C=N/NC(=O)c2cc[n+]([O-])cc2)ccc1O | n | n | 16.8 | n | n | n | n
O=C(Nc1cccnc1)C12CC3CC(CC(C3)C1)C2 | n | 11 | n | n | n | n | n
O=C(CCS(=O)(=O)c1ccc(F)cc1)N1CCOCC1 | n | n | n | n | n | x | x
CCC(=O)Nc1nnc(SCc2ccccc2F)s1 | n | n | n | n | n | x | x
CN(C)CCN1C(=O)C(=O)/C(=C(/O)c2ccc(S(=O)(=O)N3CCOCC3)cc2)C1c1ccc(Br)cc1 (stereo unspecified) | n | n | 11 | n | n | n | n
COc1cccc(C(=O)N2CCC(C(=O)NCc3ccco3)CC2)c1 | n | n | n | n | n | x | x
CCOc1cccc(CN2CCC(n3nccc3NC(=O)c3ccc4c(c3)OCO4)CC2)c1 | n | n | 10 | n | n | n | n
O=C(COc1ncnc2ccccc12)NC1CCS(=O)(=O)C1 (stereo unspecified) | n | n | 10.2 | n | n | n | n
C=CCOC(=O)CN1C(=O)c2ccccc2C1=O | n | 12 | n | n | n | n | n
COc1ccc(/C=C2\CCC(C3CCCC3)C2=O)cc1 (stereo unspecified) | n | n | 10.0 | n | n | n | n
COc1ccc(C(c2nnnn2Cc2cccs2)N2CCN(c3ccccc3F)CC2)cc1OC (stereo unspecified) | n | 14 | 11 | n | n | n | n
CC(/C=N\NC(=O)CSc1nnc(-c2ccc(Br)cc2)n1-c1ccccc1)=C\c1ccco1 | n | n | n | n | x | x | x
Cc1ccc(C(=O)CCC(=O)Nc2ccc(Cl)c(S(=O)(=O)Nc3cccc(Cl)c3)c2)cc1 | n | n | 11 | n | n | n | n
CCCCCCn1c(=O)n2n(c1=O)C[C@]1(OC(=O)NC3CCCC3)CN(S(=O)(=O)c3ccc(C)cc3)C[C@]1(O)C2 | n | n | 11 | n | n | n | n
COC(=O)c1c(N)sc2c1CC(C)(C)OC2 | n | n | 11 | n | n | n | n
CC(C)=NOc1nc(N(C)C)nc(N2CCOCC2)n1 | n | 11 | 11 | n | n | n | n
SMILES | ADAM10 inh | PLCb3 inh | PLCg1 inh | ADAM17 inh | TbMetRS inhib | PLCg1 ctr | PLCb3 confirm
CCN(CC)S(=O)(=O)c1ccc(F)cc1 | n | n | 11 | n | n | n | n
Cc1c(NC(=O)C(C)OC(=O)COc2cccc3c2OC(C)(C)C3)c(=O)n(-c2ccccc2)n1C (stereo unspecified) | n | 11 | n | n | n | n | n
Cc1nn(C)cc1CN(C)C(=O)CCc1nnc(CCC2CCCCC2)o1 | n | n | 10.8 | n | n | n | n
CCOCCOC(=O)c1[nH]c2c(c1C)C(=O)CC(c1ccc(N(C)C)cc1)C2 (stereo unspecified) | n | n | n | n | n | x | x
CC(Nc1ccc(Br)cn1)c1cc(Cl)ccc1O (stereo unspecified) | n | n | 9.7 | n | n | n | n
CCOC(=O)c1c(NC(C)=O)sc2c(OCC(O)CNC(C)(C)C)c(Br)ccc12 (stereo unspecified) | n | n | n | n | n | x | x
O=C(Nc1ccc(N=Nc2ccccc2)cc1)c1cccc(Cl)c1 | n | n | 12 | n | n | n | n
CCCCCCCCCC(=O)N/N=C/c1ccc(C)s1 | n | n | 10 | n | n | n | n
O=C(NCc1ccc(Cl)cc1)OCCN1C(=O)CCC12CCC(c1ccccc1)CC2 (stereo unspecified) | n | n | n | n | x | x | x
COc1ccc(C(=O)N2CCN(c3nc4cc(C)cc(C)c4cc3C#N)CC2)cc1 | n | n | n | n | n | x | x
Cc1ccc(C)c(NC(=O)C2=CCN(S(=O)(=O)c3ccc(F)cc3)CC2)c1 | n | n | n | n | n | x | x
Cc1cc2nc(CCN(Cc3cccnc3)C(=S)Nc3ccccc3)[nH]c2cc1C | n | n | n | n | n | x | x
C[C@H](c1ccccc1)N1C[C@H](COCc2ccccc2)Oc2cc(N3CC[C@@H](N(C)C)C3)ccc2S1(=O)=O | n | n | n | n | n | x | x
CC1CCN(C(=O)CSc2nc3ncccc3[nH]2)CC1 | n | n | n | n | n | x | x
CC(C)c1ccc(C2NC(=S)NC3=C2C(=O)CC(C)(C)C3)cc1 (stereo unspecified) | n | n | n | n | n | x | x
COC(=O)c1cc(NC(=O)CN(C)C2CCS(=O)(=O)C2)cc(C(=O)OC)c1 (stereo unspecified) | n | n | n | n | n | x | x
CNS(=O)(=O)c1cc(-c2nnc(N3CCOCC3)c3ccccc23)ccc1C | n | n | n | n | n | x | x
CC1CCN(C(=O)CN2C(=O)NC(c3ccccc3)(c3ccccc3)C2=O)CC1 | n | n | 13 | n | n | n | n
NC(=O)NC(=O)COC(=O)CCSc1ccccc1 | n | 11.0 | n | n | n | n | n
Cc1ccc(S(=O)(=O)N2CCN(C(=O)COC(=O)c3nc(Cl)ccc3Cl)CC2)c(C)c1 | n | n | n | n | n | x | x
COc1ccc(-n2c(=S)[nH]c3cc(C(=O)N(C)Cc4ccccc4)ccc3c2=O)cc1 | n | n | 12 | n | n | n | n
Cc1ccc(CNC(=O)C(C)OC(=O)c2ccco2)cc1 (stereo unspecified) | n | n | 13 | n | n | n | n
O=C(c1ccccc1)c1ccc(OCC(O)CN2CCN(S(=O)(=O)N3CCCCC3)CC2)cc1 (stereo unspecified) | n | n | n | n | n | x | x
Oc1ccccc1-c1cc(-c2ccco2)[nH]n1 | n | n | n | n | n | x | x
c1ccc2c(c1)ncn2-c1ncnc2sc3c(c12)CCCC3 | n | n | n | n | n | x | x
O=C(CSc1nnc(-c2ccc(Cl)cc2Cl)n1C1CCCCC1)N1CCCC1 | n | n | 11 | n | n | n | n
C[C@H](CO)N1C[C@H](C)[C@@H](CN(C)S(=O)(=O)c2cccs2)Oc2ccc(NC(=O)Nc3ccccc3)cc2C1=O | n | n | n | n | n | x | x
O=C(NCc1cccnc1)c1cc(C2CCCN(C(=O)c3cccs3)C2)on1 (stereo unspecified) | n | n | 16 | n | n | n | n
